Assay [1] has as its target T1, Calpain-1 catalytic subunit (Homo sapiens) (UniProt P07384).
T1 sequence (whole entry): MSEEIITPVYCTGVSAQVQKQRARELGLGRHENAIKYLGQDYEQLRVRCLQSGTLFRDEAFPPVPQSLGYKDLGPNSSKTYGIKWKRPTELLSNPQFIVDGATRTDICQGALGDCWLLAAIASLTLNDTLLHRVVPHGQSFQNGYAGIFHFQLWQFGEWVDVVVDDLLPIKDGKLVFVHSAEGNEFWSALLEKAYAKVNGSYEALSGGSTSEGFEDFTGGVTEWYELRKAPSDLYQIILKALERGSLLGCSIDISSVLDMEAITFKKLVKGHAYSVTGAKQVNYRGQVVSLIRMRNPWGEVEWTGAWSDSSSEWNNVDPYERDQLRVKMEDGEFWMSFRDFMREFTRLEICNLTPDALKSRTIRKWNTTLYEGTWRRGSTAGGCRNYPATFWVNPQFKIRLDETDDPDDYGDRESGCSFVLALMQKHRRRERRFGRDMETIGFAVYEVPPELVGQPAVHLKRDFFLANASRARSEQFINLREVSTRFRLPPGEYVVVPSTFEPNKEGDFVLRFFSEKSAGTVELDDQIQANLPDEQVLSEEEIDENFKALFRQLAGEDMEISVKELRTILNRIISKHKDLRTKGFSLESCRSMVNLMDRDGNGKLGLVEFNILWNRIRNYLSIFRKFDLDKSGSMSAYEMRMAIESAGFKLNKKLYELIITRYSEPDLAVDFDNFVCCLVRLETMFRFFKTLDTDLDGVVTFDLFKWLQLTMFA
As to the kind of experiment: Second order rate constant for inactivation of recombinant human Calpain 1 was reported. The procedure, abridged:
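Started with 5 mM CaCl2 at ambient temperature. Fluorescence (ex 340/em 440 nm) was recorded continuously. kobs came from an exponential fit, and k2 from the kobs-vs-[I] slope with a (1+S/Km) correction.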

For assay [2], the target named is Cathepsin B (Homo sapiens) (UniProt P07858). As to the kind of experiment: Ratio of second order rate constant of calpain I to that of cathepsinB.
The target is the same in assay [3]. Nature of the assay: Second order rate constant for inactivation of human liver cathepsin B was reported. The procedure, abridged: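 Human liver cathepsin B inactivation was run by an analogous progress-curve method (substrate plus inhibitor) under published assay conditions. The second-order rate constant came from progress-curve analysis. Inhibitor was added as quickly as possible before measurement because of limited aqueous stability.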

Assay [4] concerns the target T1, Calpain-1 catalytic subunit (Homo sapiens). As to the kind of experiment: Percent inhibition of recombinant Calpain 1 after 5 min of incubation with 10 uM compound. The procedure, abridged: (§1)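 Single-concentration test: 10 inhibitor, 5 min incubation, then percent inhibition of recombinant human calpain I activity measured by the fluorogenic Suc-Leu-Tyr-MNA assay (ex 340/em 440 nm) in Ca2+-initiated buffer at ambient temperature.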

Assay [5] has as its target Cathepsin B (Homo sapiens) (UniProt P07858). As to the kind of experiment: Percent inhibition of recombinant calpain I after 5 min of incubation with 10 uM compound. Put shortly: as §1

Residues, ends and D or L forms follow the SMILES beside them. *: point of attachment. Cbz = O=C(OCc1ccccc1)*; CH2F = FC*

As for `CC(C)CC(NC(=O)OCc1ccccc1)C(=O)NC(Cc1ccccc1)C(=O)CON1C(=O)C2C3C=CC(C3)C2C1=O` (stereo not given), the K obs / 1 in assay [1] was found to be 1000 M⁻¹ s⁻¹; in assay [3], 6900 M⁻¹ s⁻¹. Further, the Ratio in assay [2] was found to be 0.14.
`CC(C)CC(NC(=O)OCc1ccccc1)C(=O)NC(Cc1ccccc1)C(=O)CF` (stereo not drawn) (Cbz-Leu-Phe-CH2F; configuration not given here): the K obs / 1 amounted to 136000 M⁻¹ s⁻¹ in assay [1] and 300 M⁻¹ s⁻¹ in assay [3]. In assay [2], the Ratio worked out at 454.
For the compound `CC(C)CC(NC(=O)OCc1ccccc1)C(=O)NC(Cc1ccccc1)C(=O)Cn1nnc2ccccc21` (stereo not given), the inhibition in assay [4] is 83%.
Regarding `CC(C)CC(NC(=O)OCc1ccccc1)C(=O)NC(Cc1ccccc1)C(=O)COn1nnc2ccccc21` (stereo in doubt; 1d), the K obs / 1 is 320000 M⁻¹ s⁻¹ in assay [1] and 118000 M⁻¹ s⁻¹ in assay [3]. Also, the Ratio in assay [2] worked out at 2.7.
Turning to `CC(C)CC(NC(=O)OCc1ccccc1)C(=O)NC(Cc1ccccc1)C(=O)CON1C(=O)c2ccccc2C1=O` (stereo not given), the inhibition in assay [4] was determined as 32%.
Turning to `CCC(NC(=O)C(CC(C)C)NC(=O)OCc1ccccc1)C(=O)COn1nnc2ccccc21` (stereo not given), the K obs / 1 in assay [1] amounted to 63000 M⁻¹ s⁻¹; in assay [3], 443000 M⁻¹ s⁻¹. The Ratio in assay [2] was found to be 0.14.
As for `CC(C)CC(NC(=O)OCc1ccccc1)C(=O)NC(CC(C)C)C(=O)NC(Cc1ccccc1)C(=O)COn1nnc2ccccc21` (stereo not given), in assay [5], the inhibition came to 32%. For the same compound, the K obs / 1 in assay [1] stood at 524000 M⁻¹ s⁻¹.
For the compound `CC(C)CC(NC(=O)OCc1ccccc1)C(=O)NC(Cc1ccccc1)C(=O)COn1nnc2cccnc21` (stereo not given), the K obs / 1 in assay [1] is 184000 M⁻¹ s⁻¹; in assay [3] it was 107000 M⁻¹ s⁻¹. In addition, the Ratio in assay [2] worked out at 1.7.
On to `CC(C)CC(NC(=O)OCc1ccccc1)C(=O)NC(Cc1ccccc1)C(=O)CON1C(=O)CCC1=O` (stereo not given), for which the K obs / 1 in assay [1] came to 5800 M⁻¹ s⁻¹.

As usually defined, the inhibition is the relative decrease from the control value, in per cent.

For the origin of these results see ChEMBL document CHEMBL1133143, “Calpain inhibitors based on the quiescent affinity label concept: high rates of calpain inactivation with leaving groups derived from N-hydroxy peptide coupling reagents” (Bioorg Med Chem Lett, 2000).
